Assay results as given in ChEMBL document CHEMBL1127046, “Antitumor agents. 3. Synthesis and biological activity of 4 beta-alkyl derivatives containing hydroxy, amino, and amido groups of 4'-O-demethyl-4-desoxypodophyllotoxin as antitumor agents” (J Med Chem, 1993).

Experiments:
P388 [1] = assay: Antitumor activity in vivo expressed as the percentage increase in life span at the P388 dose of 0.8 (mg/kg/day); format: functional, Mus musculus
In short: (§1)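 P388 leukaemia, 1 × 10^6 cells given sc to male CDF1 mice (5 weeks old) on day 0. Drug was dosed iv on days 1–5 in saline with 3.5% DMSO and 6.5% Tween 80. Groups had 7 mice; controls had 10. ILS was calculated from mean survival time of treated versus control mice, excluding 30-day survivors.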

[2] = test system: Lewis lung carcinoma cell line; assay: Percentage inhibition of tumor growth at the Lewis lung dose of 2.3 (mg/kg/ day); format: functional, Mus musculus
In short: (§2)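 Lewis lung carcinoma fragments (2 mm3) implanted sc into male BDF1 mice (5 weeks) on day 0. Compound given iv on days 4–8, in saline or saline with 3.5% DMSO and 6.5% Tween 80. Seven mice per group, 10 controls. Percent inhibition from mean tumour weight versus control on day 17; p<0.05, 0.01 or 0.001 versus control.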

COLO 320DM [3] = assay: Inhibition of growth of colon cancer COLO 320DM cell line; format: functional; details: Homo sapiens, read-out: ED50 (the source's name)
In short: (§3)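 Cells were seeded and cultured for 24 h, then exposed to drug for 96 or 4 h. Cells were counted by hemocytometer. IC50 is the concentration giving a 50% reduction in cell number relative to control.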

[4] = test system: Lewis lung carcinoma cell line; assay: Mean body weight change after inoculation of 3.2 x 10 e 5 cells iv and administration of compounds iv from days 1-5 at the dose of 0.77 (mg/kg/day); format: functional, Mus musculus
In short: (§4)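 Male BDF1 mice (5 weeks) given 3.2 x 10^5 Lewis lung carcinoma cells iv on day 0, then dosed iv on days 1–5. Seven mice per group, 14 controls. Mean body weight change (g) taken from day 0 to day 6.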

[5] = test system: Lewis lung carcinoma cell line; assay: Percentage inhibition of tumor growth at the Lewis lung dose of 1.3 (mg/kg/ day); format: functional, Mus musculus; in short: as §2
L1210 [6] = assay: Antitumor activity in vivo expressed as the percentage increase in life span at the dose of 2.5 (mg/kg/day); format: functional, Mus musculus
P388 [7] = assay: Antitumor activity in vivo expressed as the percentage increase in life span at the P388 dose of 2.3 (mg/kg/day); format: functional, Mus musculus; in short: as §1
P388 [8] = assay: Antitumor activity in vivo expressed as the percentage increase in life span at the P388 dose of 1.3 (mg/kg/day); format: functional, Mus musculus; in short: as §1
ACHN = assay: Inhibition of growth of renal cancer ACHN cell line; format: functional; details: Homo sapiens, read-out: ED50 (the source's name)
In short: (§5)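 Human tumour cell lines plated and grown 24 h in a CO2 incubator, then exposed to compound for 96 or 4 h. Cells counted by hemocytometer. IC50 is the concentration giving 50% reduction in cell number versus untreated control.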

[9] = Inhibition of growth of hepatoma HLF cell line; format: functional; details: Homo sapiens, read-out: ED50 (the source's name); in short: as §3
[10] = test system: Lewis lung carcinoma cell line; assay: Mean body weight change after inoculation of 3.2 x 10 e 5 cells iv and administration of compounds iv from days 1-5 at the dose of 7 (mg/kg/day); format: functional, Mus musculus; in short: as §4
[11] = test system: Lewis lung carcinoma cell line; assay: Increased life span at the dose of 7 (mg/kg/day); format: functional, Mus musculus
[12] = test system: Lewis lung carcinoma cell line; assay: Increased life span at the dose of 0.77 (mg/kg/day); format: functional, Mus musculus
[13] = Inhibition of growth of lung non-small cell carcinoma PC-7 cell line; format: functional; details: Homo sapiens, read-out: ED50 (the source's name); in short: as §3
P388 [14] = assay: Cytotoxicity against P388 leukemia; format: functional, cell-based; details: Mus musculus
[15] = Inhibition of growth of renal cancer G-402 cell line; format: functional; details: Homo sapiens, read-out: ED50 (the source's name); in short: as §5
[16] = test system: Lewis lung carcinoma cell line; assay: Increased life span at the dose of 1.3 (mg/kg/day); format: functional, Mus musculus
[17] = Inhibition of DNA topoisomerase II from rat liver measured as 50% reduction in the amount of minicircle DNA relative to the control
SBC-3 = assay: Inhibition of growth of lung small cell carcinoma SBC-3 cell line; format: functional; details: Homo sapiens, read-out: ED50 (the source's name); in short: as §5
[18] = test system: Lewis lung carcinoma cell line; assay: Percentage inhibition of tumor growth at the Lewis lung dose of 4 (mg/kg/ day); format: functional, Mus musculus; in short: as §2
[19] = test system: Lewis lung carcinoma cell line; assay: Mean body weight change after inoculation of 3.2 x 10 e 5 cells iv and administration of compounds iv from days 1-5 at the dose of 4 (mg/kg/day); format: functional, Mus musculus; in short: as §4
Tubulin = Tubulin (Bos taurus, UniProt Q6B856+Q862L2+Q862F3); assay: Drug concentration needed to produce a 50% reduction of bovine brain tubulin polymerization relative to the control
[20] = test system: Lewis lung carcinoma cell line; assay: Increased life span at the dose of 2.3 (mg/kg/day); format: functional, Mus musculus
[21] = Inhibition of growth of lung small cell carcinoma RERF-LC-MA cell line; format: functional; details: Homo sapiens; read-out: ED50 (the source's name); in short: as §3
[22] = Inhibition of growth of colon carcinoma COLO 2-1 cell line; format: functional; details: Homo sapiens, read-out: ED50 (the source's name); in short: as §3
L1210 [23] = assay: The number of mice survived for 30 days at the dose of 2.5 (mg/kg/day); format: functional, Mus musculus
[24] = test system: Lewis lung carcinoma cell line; assay: Increased life span at the dose of 4 (mg/kg/day) (number of survivors); format: functional, Mus musculus
[25] = test system: Lewis lung carcinoma cell line; assay: Mean body weight change after inoculation of 3.2 x 10 e 5 cells iv and administration of compounds iv from days 1-5 at the dose of 2.3 (mg/kg/day); format: functional, Mus musculus; in short: as §4
Homo sapiens = species: Homo sapiens; assay: Inhibition of growth of hepatoma HLE cell line; format: functional; details: read-out: ED50 (the source's name); in short: as §3
A549 = assay: Inhibition of growth of lung non-small cell carcinoma A-549 cell line; format: functional; details: Homo sapiens, read-out: ED50 (the source's name); in short: as §3
[26] = test system: Lewis lung carcinoma cell line; assay: Increased life span at the lewis lung dose of 0.44 (mg/kg/day); format: functional, Mus musculus
[27] = test system: Lewis lung carcinoma cell line; assay: Increased life span at the lewis lung dose of 0.25 (mg/kg/day); format: functional, Mus musculus
COLO 320DM [28] = assay: Inhibition of growth of colon carcinoma COLO 320DM cell line; format: functional; details: Homo sapiens, read-out: ED50 (the source's name); in short: as §3
[29] = test system: Lewis lung carcinoma cell line; assay: Percentage inhibition of tumor growth at the lewis lung dose of 0.3 (mg/kg/ day); format: functional, Mus musculus; in short: as §2
[30] = test system: Lewis lung carcinoma cell line; assay: Increased life span at the lewis lung dose of 0.77 (mg/kg/day); format: functional, Mus musculus
P388 [31] = assay: Antitumor activity in vivo expressed as the percentage increase in life span at the P388 dose of 0.3 (mg/kg/day); format: functional, Mus musculus; in short: as §1
[32] = test system: Lewis lung carcinoma cell line; assay: Mean body weight change after inoculation of 3.2 x 10 e 5 cells iv and administration of compounds iv from days 1-5 at the dose of 0.44 (mg/kg/day); format: functional, Mus musculus; in short: as §4
P388 [33] = assay: Antitumor activity in vivo expressed as the percentage increase in life span at the P388 dose of 0.4 (mg/kg/day); format: functional, Mus musculus; in short: as §1
[34] = test system: Lewis lung carcinoma cell line; assay: Mean body weight change after inoculation of 3.2 x 10 e 5 cells iv and administration of compounds iv from days 1-5 at the dose of 0.25 (mg/kg/day); format: functional, Mus musculus; in short: as §4
[35] = test system: Lewis lung carcinoma cell line; assay: Mean body weight change after inoculation of 3.2 x 10 e 5 cells iv and administration of compounds iv from days 1-5 at the dose of 1.3 (mg/kg/day); format: functional, Mus musculus; in short: as §4
[36] = test system: Lewis lung carcinoma cell line; assay: Percentage inhibition of tumor growth at the lewis lung dose of 1.3 (mg/kg/ day); (p<0001); format: functional, Mus musculus; in short: as §2
[37] = test system: Lewis lung carcinoma cell line; assay: Percentage inhibition of tumor growth at the lewis lung dose of 2.3 (mg/kg/ day); (p<0001); format: functional, Mus musculus; in short: as §2
L1210 [38] = assay: The number of mice survived for 30 days at the dose of 1.3 (mg/kg/day); format: functional, Mus musculus
[39] = test system: Lewis lung carcinoma cell line; assay: Increased life span at the lewis lung dose of 1.3 (mg/kg/day); format: functional, Mus musculus
L1210 [40] = assay: Antitumor activity in vivo expressed as the percentage increase in life span at the dose of 1.3 (mg/kg/day); format: functional, Mus musculus
[41] = test system: Lewis lung carcinoma cell line; assay: Percentage inhibition of tumor growth at the dose of 4 (mg/kg/ day); format: functional, Mus musculus; in short: as §2
[42] = test system: Lewis lung carcinoma cell line; assay: Antitumor activity in vivo expressed as the percentage increase in life span at the lewis lung dose of 1.3 (mg/kg/day); format: functional, Mus musculus
[43] = test system: Lewis lung carcinoma cell line; assay: Antitumor activity in vivo expressed as the percentage increase in life span at the lewis lung dose of 0.77 (mg/kg/day); format: functional, Mus musculus
P388 [44] = assay: Increased life span at the P388 dose of 0.8 (mg/kg/day); format: functional, Mus musculus; in short: as §1
P388 [45] = assay: Increased life span at the P388 dose of 2.3 (mg/kg/day); format: functional, Mus musculus; in short: as §1
[46] = test system: Lewis lung carcinoma cell line; assay: Antitumor activity in vivo expressed as the percentage increase in life span at the lewis lung dose of 2.3 (mg/kg/day); format: functional, Mus musculus
[47] = test system: Lewis lung carcinoma cell line; assay: Percentage inhibition of tumor growth at the dose of 2.3 (mg/kg/ day); format: functional, Mus musculus; in short: as §2
[48] = test system: Lewis lung carcinoma cell line; assay: Antitumor activity in vivo expressed as the percentage increase in life span at the lewis lung dose of 4 (mg/kg/day); format: functional, Mus musculus
P388 [49] = assay: Increased life span at the P388 dose of 1.3 (mg/kg/day); format: functional, Mus musculus; in short: as §1

Row | Compound | ILS max (P388 [1]) [%] | bwc [4] [g] | ILS max (L1210 [6]) [%] | EC50 (ACHN) [µg/mL] | EC50 [9] [µg/mL] | EC50 [13] [µg/mL] | IC50 (P388 [14]) [nM] | EC50 [15] [µg/mL] | IC50 [17] [µM] | EC50 (SBC-3) [µg/mL] | bwc [19] [g] | IC50 (Tubulin) [µM] | EC50 [21] [µg/mL] | EC50 [22] [µg/mL] | Survivors (L1210 [23]) | bwc [25] [g] | EC50 (Homo sapiens) [µg/mL] | EC50 (A549) [µg/mL] | EC50 (COLO 320DM [28]) [µg/mL] | bwc [35] [g] | other results
1 | COc1cc([C@@H]2c3cc4c(cc3[C@@H](CCN3CCC(N5CCCCC5)CC3)C3COC(=O)[C@@H]32)OCO4)cc(OC)c1O.Cl.Cl (some centres not stated) | 143 | 0.3 | 102 | 1.1 | 2.7 | 4 | 3.3 | 0.18 | 29.8 | 0.16 | -1.6 | > 167 | 35 | 13 | 6 | -0.5 | 0.31 | 1 |  |  | Inhibition [2]: 50%; EC50 (COLO 320DM [3]): 2.1 µg/mL; Inhibition [5]: 40%; ILS max (P388 [7]): 231%; ILS max (P388 [8]): 202%; bwc [10]: -4.1 g; ILS max [11]: -44%; ILS max [12]: 43%; ILS max [16]: 63%; Inhibition [18]: 91%; ILS max [20]: 133%; ILS max [24]: -13%
2 | COc1cc([C@@H]2c3cc4c(cc3[C@@H](CCN3CCN(C)CC3)C3COC(=O)[C@@H]32)OCO4)cc(OC)c1O.Cl.Cl (some centres not stated) | 182 | -0.9 |  | 2 | 1.6 | 2.9 | 3 | 0.25 | 33.6 | 0.28 |  | > 132 | 5.8 | 9.3 |  |  | 0.13 | 0.76 | 0.99 | -3.3 | ILS max [26]: 67%; ILS max [27]: 24%; Inhibition [29]: 37%; ILS max [30]: 91%; ILS max (P388 [31]): 67%; bwc [32]: 0.3 g; ILS max (P388 [33]): 112%; bwc [34]: 0.9 g; Inhibition [36]: 81%; Inhibition [37]: 96%; Survivors (L1210 [38]): 1; ILS max [39]: 127%; ILS max (L1210 [40]): 140%
3 | COc1cc([C@@H]2c3cc4c(cc3[C@@H](CCN(C)CCN(C)C)C3COC(=O)[C@@H]32)OCO4)cc(OC)c1O.Cl.Cl (some centres not stated) |  | 0.44 | 103 | 2 | 2.8 | 3.5 | 1 | 0.33 | 32.5 | 0.41 | -2.9 | > 99 | 14 | 13 | 6 | -0.7 | 0.23 | 0.82 | 2 | 0.2 | Inhibition [41]: 95%; ILS max [42]: 72%; ILS max [43]: 38%; ILS max (P388 [44]): 116%; ILS max (P388 [45]): 236%; ILS max [46]: 90%; Inhibition [47]: 51%; ILS max [48]: 209%; ILS max (P388 [49]): 196%
